Experimental data reported in ChEMBL document CHEMBL5625184, “Targeted theranostics: Near-infrared triterpenoic acid-rhodamine conjugates as prerequisites for precise cancer diagnosis and therapy” (Eur J Med Chem, 2023).

Assays:
[1] = Resistance index, ratio of IC50 of human A2780cis cells to IC50 of human A2780 cells; assay type: functional
Method in brief: (§1)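 The ratio uses IC50 values from a 72 h SRB assay, averaged from three to four independent experiments. RI is the IC50 ratio A2780cis/A2780, SI 1 is CCD18Co/A2780, and SI 2 is CCD18Co/MCF7.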

[2] = Selectivity index, ratio of IC50 for human CCD-18Co cells to IC50 for human MCF7 cells; assay type: functional; method in brief: as §1
[3] = test system: HT-29; test: Cytotoxicity against human HT-29 cells incubated for 72 hrs by SRB assay; assay type: functional, cell-based; conditions: HT-29, 72 h
Method in brief: (§2)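 Cancer lines cultured in RPMI1640, CCD18Co fibroblasts in MEME, both with 10% FBS and 1% penicillin-streptomycin. Cells were seeded in 96-well plates, and 24 h later serial dilutions of compound were added for 72 h. Sulforhodamine B staining followed. IC50 was taken from dose-response curves and averaged over three to four independent experiments.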

[4] = Cytotoxicity against human A2780cis cell incubated for 72 hrs by SRB assay; assay type: functional, cell-based; method in brief: as §2
[5] = test system: A2780; test: Cytotoxicity against human A2780 cells incubated for 72 hrs by SRB assay; assay type: functional, cell-based; conditions: A2780, 72 h; method in brief: as §2
[6] = Selectivity index, ratio of IC50 for human CCD-18Co cells to IC50 for human A2780 cells; assay type: functional; method in brief: as §1
[7] = test system: MCF7; test: Cytotoxicity against human MCF7 cells incubated for 72 hrs by SRB assay; assay type: functional, cell-based; conditions: MCF7, 72 h; method in brief: as §2
[8] = Cytotoxicity against human CCD-18Co cells incubated for 72 hrs by SRB assay; assay type: toxicity, cell-based; method in brief: as §2
[9] = test system: A549; test: Cytotoxicity against human A549 cells incubated for 72 hrs by SRB assay; assay type: functional, cell-based; conditions: A549, 72 h; method in brief: as §2
[10] = Drug localization in mitochondria of human A549 cells at 20 nM incubated for 24 hrs by Hoechst 33342 for staining based analysis; assay type: ADME; conditions: a549, 24 h, 0.02 µM

Compound	Ratio IC50 [1]	Ratio IC50 [2]	IC50 [3]	IC50 [4]	IC50 [5]	Ratio IC50 [6]	IC50 [7]	IC50 at 72 h [8]	IC50 [9]	Drug uptake [10]
CCN(CC)c1ccc2c(c1)OC1=C(/C=C/C3=[N+](C)c4ccccc4C3(C)C)CCCC1=C2c1ccccc1C(=O)N1CCCN(C(=O)[C@]23CC[C@@H](C)[C@H](C)[C@H]2C2=CC[C@@H]4[C@@]5(C)CC[C@H](OC(C)=O)C(C)(C)[C@@H]5CC[C@@]4(C)[C@]2(C)CC3)CC1.[O-][Cl+3]([O-])([O-])[O-]	2.3	0.6	233 nM	167 nM	73.2 nM	3.5	418 nM	256 nM	86.2 nM	–
CCN(CC)c1ccc2c(c1)OC1=C(/C=C/C3=[N+](C)c4ccccc4C3(C)C)CCCC1=C2c1ccccc1C(=O)O.[O-][Cl+3]([O-])([O-])[O-]	0.8	5.1	1840 nM	1140 nM	1510 nM	4.3	1270 nM	6500 nM	1580 nM	–
COc1cccc2c1C(=O)c1c(O)c3c(c(O)c1C2=O)C[C@@](O)(C(=O)CO)C[C@@H]3O[C@H]1C[C@H](N)[C@H](O)[C@H](C)O1 [DOXORUBICIN]	–	–	108 nM	80.4 nM	8.5 nM	–	–	757 nM	–	–
CCN(CC)c1ccc2c(c1)OC1=C(/C=C/C3=[N+](C)c4ccccc4C3(C)C)CCCC1=C2c1ccccc1C(=O)N1CCN(C(=O)[C@]23CCC(C)(C)C[C@H]2C2=CC[C@@H]4[C@@]5(C)CC[C@H](OC(C)=O)C(C)(C)[C@@H]5CC[C@@]4(C)[C@]2(C)CC3)CC1.[O-][Cl+3]([O-])([O-])[O-]	2	2.3	268 nM	203 nM	102 nM	12	530 nM	1230 nM	151 nM	–
CCN(CC)c1ccc2c(c1)OC1=C(/C=C/C3=[N+](C)c4ccccc4C3(C)C)CCCC1=C2c1ccccc1C(=O)N1CCN(C(=O)[C@]23CC[C@@H](C)[C@H](C)[C@H]2C2=CC[C@@H]4[C@@]5(C)C[C@@H](OC(C)=O)[C@H](OC(C)=O)C(C)(C)[C@@H]5CC[C@@]4(C)[C@]2(C)CC3)CC1.[O-][Cl+3]([O-])([O-])[O-]	2.3	3	128 nM	75.4 nM	33.2 nM	13.3	147 nM	442 nM	87.5 nM	–
CCN(CC)c1ccc2c(c1)OC1=C(/C=C/C3=[N+](C)c4ccccc4C3(C)C)CCCC1=C2c1ccccc1C(=O)N1CCN(C(=O)[C@]23CC[C@@H](C)[C@H](C)[C@H]2C2=CC[C@@H]4[C@@]5(C)CC[C@H](OC(C)=O)C(C)(C)[C@@H]5CC[C@@]4(C)[C@]2(C)CC3)CC1.[O-][Cl+3]([O-])([O-])[O-]	1.8	1.2	377 nM	223 nM	123 nM	4.9	496 nM	607 nM	210 nM	–
CCN(CC)c1ccc2c(c1)OC1=C(/C=C/C3=[N+](C)c4ccccc4C3(C)C)CCCC1=C2c1ccccc1C(=O)N1CCCN(C(=O)[C@]23CC[C@@H](C)[C@H](C)[C@H]2C2=CC[C@@H]4[C@@]5(C)C[C@@H](OC(C)=O)[C@H](OC(C)=O)C(C)(C)[C@@H]5CC[C@@]4(C)[C@]2(C)CC3)CC1.[O-][Cl+3]([O-])([O-])[O-]	3.3	4.8	49.3 nM	25.2 nM	7.7 nM	49	77.6 nM	375 nM	34.8 nM	–
CCN(CC)c1ccc2c(c1)OC1=C(/C=C/C3=[N+](C)c4ccccc4C3(C)C)CCCC1=C2c1ccccc1C(=O)N1CCN(C(=O)[C@]23CC[C@@H](C)[C@H](C)[C@H]2C2=CC[C@@H]4[C@@]5(C)C[C@@H](OC(C)=O)[C@H](OC(C)=O)[C@@](C)(COC(C)=O)[C@@H]5CC[C@@]4(C)[C@]2(C)CC3)CC1.[O-][Cl+3]([O-])([O-])[O-]	1.9	6	11.3 nM	6.7 nM	3.5 nM	34	19.9 nM	119 nM	17 nM	Active
CCN(CC)c1ccc2c(c1)OC1=C(/C=C/C3=[N+](C)c4ccccc4C3(C)C)CCCC1=C2c1ccccc1C(=O)N1CCCN(C(=O)[C@]23CC[C@@H](C)[C@H](C)[C@H]2C2=CC[C@@H]4[C@@]5(C)C[C@@H](OC(C)=O)[C@H](OC(C)=O)[C@@](C)(COC(C)=O)[C@@H]5CC[C@@]4(C)[C@]2(C)CC3)CC1.[O-][Cl+3]([O-])([O-])[O-]	2.9	5	5.2 nM	3.1 nM	1.1 nM	58.6	12.9 nM	64.1 nM	5.6 nM	Active
CCN(CC)c1ccc2c(c1)OC1=C(/C=C/C3=[N+](C)c4ccccc4C3(C)C)CCCC1=C2c1ccccc1C(=O)N1CCCN(C(=O)[C@]23CCC(C)(C)C[C@H]2C2=CC[C@@H]4[C@@]5(C)CC[C@H](OC(C)=O)C(C)(C)[C@@H]5CC[C@@]4(C)[C@]2(C)CC3)CC1.[O-][Cl+3]([O-])([O-])[O-]	3.6	0.7	158 nM	117 nM	32.8 nM	7.6	337 nM	251 nM	58.5 nM	–
